“Also recorded” adds a separate entry of the source.
How the values were obtained:
Assay type in all cases: cell-based
[1] = target: danio rerio TRPN1 (Danio rerio, UniProt Q7T1G6); conditions: for Emax: HEK293, read-out: Max % Activation (Control)
In short: (§1)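 HEK293 lines stably expressed YFP-fused human TRPML3 or zebrafish TRPN1 (G418 0.8 mg/ml, twice subcloned) and were plated at 1,500 cells/well for 23 h at 37 °C. After Fluo-8 loading (1 h 37 °C, 30 min RT), a 5 s basal read and 120 s post-addition read were taken. Max/basal ratios were normalized to DMSO and carbachol (87 µM).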

[2] = target: T1, TRPML3 (Homo sapiens, UniProt Q8TDD5); assay: Whole-cell patch-clamp with intracellular application; conditions: for response to intracellular application (infusion): whole-cell, −80 mV
T1 sequence (Q8TDD5 1-553): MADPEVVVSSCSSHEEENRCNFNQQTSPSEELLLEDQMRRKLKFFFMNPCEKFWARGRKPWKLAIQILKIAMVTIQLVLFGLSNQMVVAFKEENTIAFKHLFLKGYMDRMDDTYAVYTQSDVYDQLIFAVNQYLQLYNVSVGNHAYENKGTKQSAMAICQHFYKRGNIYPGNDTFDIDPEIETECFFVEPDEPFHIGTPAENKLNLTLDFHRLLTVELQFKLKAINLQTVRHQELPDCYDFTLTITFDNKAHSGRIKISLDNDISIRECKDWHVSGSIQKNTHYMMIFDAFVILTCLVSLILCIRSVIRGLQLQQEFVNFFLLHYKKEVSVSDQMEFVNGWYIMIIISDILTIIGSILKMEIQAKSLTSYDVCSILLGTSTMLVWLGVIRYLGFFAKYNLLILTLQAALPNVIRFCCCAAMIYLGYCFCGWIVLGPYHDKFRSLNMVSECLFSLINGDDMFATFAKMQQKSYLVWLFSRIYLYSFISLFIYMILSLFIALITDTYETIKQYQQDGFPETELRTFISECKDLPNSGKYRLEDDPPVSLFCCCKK

[3] = target: T1, TRPML3; assay: Whole-cell patch-clamp, HEK293 cells transiently transfected with TRPML3; conditions: for nA/pF (-80 mV) (TRPML3): current density at −80 mV, 10 µM in standard bath solution, mean ±SEM (n≥3); for average current density relative to constitutively active TRPML3 A419P: whole-cell, −80 mV
In short: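 Whole-cell patch clamp was done on HEK293 cells 24 h after transient transfection with human TRPML3 or YFP; constitutively active TRPML3(A419P) cells served as positive control. Bath solution (mM): 138 NaCl, 5.4 KCl, 2 MgCl2, 2 CaCl2, 10 HEPES, 10 d-glucose; pH 7.4. Pipette solution (mM): 140 CsCl, 10 HEPES, 3 ATP-Na, 1 BAPTA, 2 MgCl2; pH 7.2. Compounds at 10 µM were perfused. Capacitance-normalized current at −80 mV is reported as mean ± SEM, n≥3.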

[4] = target: T1, TRPML3; conditions: HEK293, read-out: Max % Activation (TRPML3)
In short: as §1

[5] = target: T1, TRPML3; assay: Fura-2 calcium imaging, HEK293 cells transiently expressing TRPML3; conditions: for ⊗F340/F380 (TRPML3): 10 µM compound, mean ±SEM (n≥3); for kinetics of intracellular calcium increase: TRPML3-transfected HEK293 cells
In short: (§2)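 HEK293 cells were transiently transfected (Genejammer) with the human channel construct or YFP control and measured 24 h later. Cells on glass coverslips were loaded with 4 µM fura-2-AM in bath solution (mM: 138 NaCl, 6 KCl, 2 MgCl2, 2 CaCl2, 10 HEPES, 5.5 D-glucose; pH 7.4). Compounds were applied at 10 µM and the F340/F380 ratio recorded. Values are mean ± SEM, n≥3.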

[6] = target: T2, TRPML3 coexpressed with TRPML1 (Homo sapiens, UniProt Q8TDD5); assay: Calcium imaging, HEK293 cells coexpressing TRPML3 with TRPML1; conditions: 10 µM
T2 sequence (Q8TDD5 1-553): T1 sequence (Q8TDD5 1-553)
In short: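 Human TRPML3 and TRPML1 were transiently coexpressed in HEK293 cells (Genejammer) and imaged 24 h post-transfection. Cells on glass coverslips were loaded with 4 μM fura-2-AM in bath solution (mM: 138 NaCl, 6 KCl, 2 MgCl₂, 2 CaCl₂, 10 HEPES, 5.5 D-glucose, pH 7.4) and read on a monochromator imaging system. Test compound was 10 μM. Mean ± SEM, n≥3 independent experiments, 20–30 cells each.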

[7] = target: T1, TRPML3; assay: Excised; conditions: patches held at −80 mV
[8] = target: TRPML1(NC) (Homo sapiens, UniProt Q9GZU1); assay: Fura-2 calcium imaging, HEK293 cells expressing TRPML1; conditions: 10 µM, plasma membrane-localized TRPML1 variant
TRPML1(NC), sequence (Q9GZU1 17-572 limits assumed): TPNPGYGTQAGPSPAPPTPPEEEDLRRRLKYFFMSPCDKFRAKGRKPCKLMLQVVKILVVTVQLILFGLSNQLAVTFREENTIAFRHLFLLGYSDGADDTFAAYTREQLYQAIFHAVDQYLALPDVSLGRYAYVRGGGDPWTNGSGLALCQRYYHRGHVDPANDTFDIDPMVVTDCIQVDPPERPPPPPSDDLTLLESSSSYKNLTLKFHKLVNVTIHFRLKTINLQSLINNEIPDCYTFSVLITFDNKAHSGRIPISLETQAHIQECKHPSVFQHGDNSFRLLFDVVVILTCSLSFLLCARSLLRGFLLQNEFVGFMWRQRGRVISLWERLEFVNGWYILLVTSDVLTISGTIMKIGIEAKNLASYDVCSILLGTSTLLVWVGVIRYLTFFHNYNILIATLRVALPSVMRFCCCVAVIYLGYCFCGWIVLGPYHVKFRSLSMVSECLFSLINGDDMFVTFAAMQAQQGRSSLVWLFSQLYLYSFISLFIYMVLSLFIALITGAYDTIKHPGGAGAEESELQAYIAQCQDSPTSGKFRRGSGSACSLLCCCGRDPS
In short: as §2

[9] = test system: YFP-expressing HEK293 cells; assay: Fura-2 calcium imaging, YFP-expressing HEK293 cells; conditions: mean ±SEM (n≥3)
In short: as §2

[10] = target: T3, TRPML2 (Homo sapiens, UniProt Q8IZK6); assay: Fura-2 calcium imaging, HEK293 cells expressing TRPML2; conditions: 10 µM
T3 sequence (Q8IZK6 1-566): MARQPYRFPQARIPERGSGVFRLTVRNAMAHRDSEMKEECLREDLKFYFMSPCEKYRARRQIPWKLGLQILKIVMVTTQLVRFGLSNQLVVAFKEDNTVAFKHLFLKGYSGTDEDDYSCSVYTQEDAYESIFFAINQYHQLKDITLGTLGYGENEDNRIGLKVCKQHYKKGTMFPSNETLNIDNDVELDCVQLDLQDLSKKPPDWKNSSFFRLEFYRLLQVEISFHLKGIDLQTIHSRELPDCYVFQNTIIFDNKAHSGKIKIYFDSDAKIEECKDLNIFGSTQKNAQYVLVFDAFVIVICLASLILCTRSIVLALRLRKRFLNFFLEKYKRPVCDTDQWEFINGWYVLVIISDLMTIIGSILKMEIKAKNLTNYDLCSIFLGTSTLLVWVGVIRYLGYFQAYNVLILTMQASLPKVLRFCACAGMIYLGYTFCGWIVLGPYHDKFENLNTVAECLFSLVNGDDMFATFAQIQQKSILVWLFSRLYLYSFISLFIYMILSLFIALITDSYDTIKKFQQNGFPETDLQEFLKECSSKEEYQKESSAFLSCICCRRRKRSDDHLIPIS
In short: as §2

danio rerio TRPN1, sequence (Q7T1G6 1-1614): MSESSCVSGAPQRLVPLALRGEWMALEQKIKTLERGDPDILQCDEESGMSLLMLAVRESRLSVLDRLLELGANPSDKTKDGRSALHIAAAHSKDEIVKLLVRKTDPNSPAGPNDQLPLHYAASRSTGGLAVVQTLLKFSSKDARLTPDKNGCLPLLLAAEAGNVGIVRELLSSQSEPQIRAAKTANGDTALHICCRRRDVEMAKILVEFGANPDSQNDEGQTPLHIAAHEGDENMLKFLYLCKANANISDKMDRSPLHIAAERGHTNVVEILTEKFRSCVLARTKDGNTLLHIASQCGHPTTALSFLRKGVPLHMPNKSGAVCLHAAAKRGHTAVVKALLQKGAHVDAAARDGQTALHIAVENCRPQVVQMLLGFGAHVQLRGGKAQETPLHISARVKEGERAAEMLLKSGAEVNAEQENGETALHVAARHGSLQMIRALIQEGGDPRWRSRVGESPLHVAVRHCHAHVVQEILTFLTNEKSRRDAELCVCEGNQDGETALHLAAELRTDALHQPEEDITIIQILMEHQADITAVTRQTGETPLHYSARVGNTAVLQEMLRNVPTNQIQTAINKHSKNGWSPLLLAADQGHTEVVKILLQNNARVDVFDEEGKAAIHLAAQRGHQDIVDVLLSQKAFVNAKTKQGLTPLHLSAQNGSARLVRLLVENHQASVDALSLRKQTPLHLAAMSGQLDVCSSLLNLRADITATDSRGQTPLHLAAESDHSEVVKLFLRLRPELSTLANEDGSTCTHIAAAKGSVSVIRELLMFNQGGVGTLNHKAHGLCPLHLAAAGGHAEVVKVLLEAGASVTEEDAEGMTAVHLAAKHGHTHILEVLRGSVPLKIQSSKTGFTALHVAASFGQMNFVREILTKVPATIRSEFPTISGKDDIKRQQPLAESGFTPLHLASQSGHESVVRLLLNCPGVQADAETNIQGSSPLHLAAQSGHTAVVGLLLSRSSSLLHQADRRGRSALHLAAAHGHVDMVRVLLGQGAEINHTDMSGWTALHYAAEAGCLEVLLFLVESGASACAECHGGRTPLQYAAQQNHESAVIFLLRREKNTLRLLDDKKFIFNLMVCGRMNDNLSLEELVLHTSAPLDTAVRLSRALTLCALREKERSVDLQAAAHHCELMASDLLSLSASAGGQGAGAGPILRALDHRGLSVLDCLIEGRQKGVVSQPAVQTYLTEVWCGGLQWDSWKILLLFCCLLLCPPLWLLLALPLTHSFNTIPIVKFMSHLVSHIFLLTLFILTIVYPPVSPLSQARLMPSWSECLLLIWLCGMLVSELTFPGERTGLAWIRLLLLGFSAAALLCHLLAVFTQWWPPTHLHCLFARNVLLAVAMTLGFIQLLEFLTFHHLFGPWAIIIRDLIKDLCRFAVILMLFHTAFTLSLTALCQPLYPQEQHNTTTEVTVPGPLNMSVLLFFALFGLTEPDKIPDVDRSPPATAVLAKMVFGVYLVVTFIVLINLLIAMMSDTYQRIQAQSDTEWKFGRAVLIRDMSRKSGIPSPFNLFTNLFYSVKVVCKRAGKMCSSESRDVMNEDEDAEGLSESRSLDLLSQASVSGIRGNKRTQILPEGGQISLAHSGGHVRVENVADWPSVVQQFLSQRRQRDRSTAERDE

| Compound | EC50 [1] [µM] | Emax [1] [%] | response to intracellular application (infusion) [2] | nA/pF (-80 mV) (TRPML3) [3] [nA/pF] | Emax [4] [%] | ⊗F340/F380 (TRPML3) [5] | calcium imaging response when TRPML1 was coexpressed with TRPML3 [6] | cell membrane permeability ([2]; inferred from intracellular infusion experiment) | average current density relative to constitutively active TRPML3 A419P [3] | TRPML3 activity in excised patches [7] | activation of mutant TRPML1(NC) isoform [8] | ⊗F340/F380 (Control) [9] | kinetics of intracellular calcium increase [5] | response in HEK293 cells expressing TRPML2 [10] | TRPML3 activation in whole-cell patch-clamp ([3]; control compound) | intracellular calcium response in TRPML3-transfected cells [5] |
| --- | --- | --- | --- | --- | --- | --- | --- | --- | --- | --- | --- | --- | --- | --- | --- | --- |
| Cc1ccc(S(=O)(=O)n2nccc2-c2c(-c3ccc(Cl)cc3)noc2C)cc1 [SF-11, 3-(4-chlorophenyl)-5-methyl-4-[2-(4-methylphenyl)sulfonylpyrazol-3-yl]-1,2-oxazole] | > 29.9 | 8 ± 1 | elicited responses when applied intracellularly | −0.14 ±0.02 | 135 ± 20 | 0.72 ±0.05 | – | – | – | – | – | – | – | – | – | – |
| O=S(=O)(Nc1ccccc1N1CCCCC1)c1ccc(Cl)s1 [SF-22, 5-chloro-N-(2-piperidin-1-ylphenyl)thiophene-2-sulfonamide] | > 29.9 | 1 | did not elicit a response when infused into the cells | −0.24 ±0.06 | 156 ± 16 | 1.00 ±0.07 | strong reduction of the calcium imaging responses | not cell permeable | comparable to average current densities obtained from cells expressing the constitutively active varitint-waddler mutant isoform A419P | markedly increased TRPML3 activity | able to activate this channel; also recorded: can be activated by compound SF-22 | – | – | – | – | – |
| O=S(=O)(Nc1ccccc1N1CCOCC1)c1ccc(Cl)s1 [SF-23, 5-chloro-N-(2-morpholin-4-ylphenyl)thiophene-2-sulfonamide] | > 29.9 | 1 ± 1 | – | −0.37 ±0.08 | 174 ± 1 | 0.93 ±0.07 | strong reduction of the calcium imaging responses | – | comparable to average current densities obtained from cells expressing the constitutively active varitint-waddler mutant isoform A419P | markedly increased TRPML3 activity | – | 0.005 ±0.005 | – | – | – | – |
| CCOc1ccc(S(=O)(=O)N2CCCCCC2)c2ccccc12 [SF-31, 1-(4-ethoxynaphthalen-1-yl)sulfonylazepane] | > 29.9 | 2 ± 1 | – | −0.19 ±0.03 | 130 ± 20 | 1.00 ±0.10 | – | – | comparable to average current densities obtained from cells expressing the constitutively active varitint-waddler mutant isoform A419P | – | – | −0.011 ±0.001 | – | – | – | – |
| CCOc1ccc(S(=O)(=O)N2CCCCC2)c(C)c1C [SF-32, 1-(4-ethoxy-2,3-dimethylphenyl)sulfonylpiperidine] | > 29.9 | 2 ± 1 | – | −0.02 ±0.01 | 119 ± 5 | 0.52 ±0.05 | – | – | – | – | – | – | – | – | – | – |
| CCCOc1cc(C)c(Cl)cc1S(=O)(=O)N(CC)CC [SF-33, 5-chloro-N,N-diethyl-4-methyl-2-propoxybenzenesulfonamide] | > 29.9 | 2 ± 1 | – | −0.06 ±0.02 | 119 ± 21 | 0.65 ±0.10 | – | – | – | – | – | – | slowest kinetics | – | – | – |
| Cc1ccc(N2CCN(S(=O)(=O)N3CCCCC3)CC2)c(C)c1 [SF-41, 1-(2,4-dimethylphenyl)-4-piperidin-1-ylsulfonylpiperazine] | > 29.9 | 12 ± 1 | – | −0.42 ±0.07 | 138 ± 12 | 0.99 ±0.07 | – | – | Stronger responses | – | – | 0.015 ±0.001 | much more rapid increase than the other compounds | elicited responses | – | – |
| COc1ccccc1C1CN=NC12CCCc1ccccc1C2=O (stereo not shown) [SF-61, 4-(2-methoxyphenyl)spiro[3,4-dihydropyrazole-5,8’-6,7-dihydro-5H-benzo[7]annulene]-9’-one] | > 29.9 | 2 ± 1 | – | −0.07 ±0.01 | 102 ± 22 | 0.56 ±0.03 | – | – | – | – | – | – | – | – | – | – |
| Cc1ccccc1S(=O)(=O)c1c(C)cc(C)n(C(C)C)c1=O [SF-81, 4,6-dimethyl-3-(2-methylphenyl)sulfonyl-1-propan-2 ylpyridin-2-one] | > 29.9 | 1 | – | – | 138 ± 21 | 0.62 ±0.05 | – | – | comparable to average current densities obtained from cells expressing the constitutively active varitint-waddler mutant isoform A419P | – | – | – | – | elicited responses | – | – |
| CCOc1ccc(S(=O)(=O)NC(C)(C)C)cc1-c1nc(=O)c2c([nH]1)c(C(C)(C)C)nn2C [SN-1, N-tert-butyl-3-(3-tert-butyl-1-methyl-7-oxo-4H-pyrazolo[4,3-d]pyrimidin-5-yl)-4-ethoxybenzenesulfonamide] | > 29.9 | 6 | – | −0.33 ±0.10 | 151 ± 14 | 1.15 ±0.06 | – | – | comparable to average current densities obtained from cells expressing the constitutively active varitint-waddler mutant isoform A419P | – | – | 0.005 ±0.004 | – | – | – | – |
| CCCN(CCC)S(=O)(=O)c1ccc(C(=O)O)cc1 [probenicid, 4-(dipropylsulfamoyl)benzoic acid, reference compound] | – | – | – | – | – | – | – | – | – | – | – | – | – | – | did not activate TRPML3 | did not elicit any responses |
